# Measured values: ChEMBL document CHEMBL1134576, “Discovery of potent antagonists of leukocyte function-associated antigen-1/intercellular adhesion molecule-1 interaction. 3. Amide (C-ring) structure-activity relationship and improvement of overall properties of arylthio cinnamides” (J Med Chem, 2001)
# pIC50: −log10 of the molar value. Values joined by “and” are separate entries in the source; they are usually repeats but may differ in a detail not shown here. Equal entries are not always repeated.
# Legend:
# [1] = biological target: Intercellular adhesion molecule (ICAM-1), Integrin alpha-L/beta-2 (Homo sapiens, UniProt P05107+P20701); assay: Ability to antagonise the Leukocyte function-associated Antigen-1/ Intracellular Adhesion molecule-1 interaction (LFA-1/ICAM-1); format: functional
# [2] = test system: JY; assay: Inhibition of JY8 cell adhesion process (The assay was run with 1% fetal bovine serum); format: functional, cell-based; conditions: Homo sapiens, JY-8
# Procedure, shortened: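 JY-8 cells […] in the presence of 1% fetal bovine serum. Six concentrations from 6.4 × 10^-9 to 2 × 10^-5 were run in duplicate. IC50 is the mean of repeat measurements, with the range given.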
# [3] = test system: Rattus norvegicus; assay: Cmax value after po dose in rat; format: ADME, organism-based; parameters: route oral; conditions: in vivo
# Procedure, shortened: (§1)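 Rats (n = 4/group) received 5 mg/kg either iv as a slow jugular bolus or po by gavage. The terminal-phase rate constant gave t1/2 and AUC extrapolated to infinity. F compares oral with iv AUC.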
# [4] = Mean residence time after po dose in rat; format: ADME, organism-based; conditions: in vivo; procedure, shortened: as §1
# [5] = Half life period after iv dose in rat; format: ADME, organism-based; conditions: in vivo; procedure, shortened: as §1
# [6] = Oral bioavailability in rat; format: ADME, organism-based; conditions: in vivo; procedure, shortened: as §1
# [7] = Clearance after iv dose in rat; conditions: in vivo
# [8] = Water solubility
# [9] = test system: Rattus norvegicus; assay: mean arterial pressure in a rat model of reperfusion after 60 min at 3 mg/kg dose; format: functional, Artery
# [10] = test system: Rattus norvegicus; assay: rate pressure product in a rat model of reperfusion after 180 min at 50 mg/kg dose; format: functional
# [11] = test system: Rattus norvegicus; assay: mean arterial pressure in a rat model of reperfusion after 120 min at 3 mg/kg dose; format: functional, Artery
# [12] = test system: Rattus norvegicus; assay: rate pressure product in a rat model of reperfusion after 60 min at 50 mg/kg dose; format: functional
# [13] = test system: Rattus norvegicus; assay: heart rate in a rat model of ischemia after 15 min at 50 mg/kg dose; format: functional
# [14] = test system: Rattus norvegicus; assay: heart rate in a rat model of ischemia after 15 min at 3 mg/kg dose; format: functional
# [15] = test system: Rattus norvegicus; assay: mean arterial pressure in a rat model of reperfusion after 180 min at 50 mg/kg dose; format: functional, Artery
# [16] = test system: Rattus norvegicus; assay: rate pressure product in a rat model of reperfusion after 5 min at 3 mg/kg dose; format: functional
# [17] = test system: Rattus norvegicus; assay: rate pressure product in a rat model of reperfusion after 5 min at 50 mg/kg dose; format: functional
# [18] = test system: Rattus norvegicus; assay: rate pressure product in a rat model of ischemia immediately prior to the occlusion at 3 mg/kg dose; format: functional
# [19] = test system: Rattus norvegicus; assay: heart rate in a rat model of reperfusion after 180 min at 50 mg/kg dose
# [20] = test system: Rattus norvegicus; assay: mean arterial pressure in a rat model of reperfusion after 60 min at 50 mg/kg dose; format: functional, Artery
# [21] = test system: Rattus norvegicus; assay: mean arterial pressure in a rat model of reperfusion after 5 min at 50 mg/kg dose; format: functional, Artery
# [22] = test system: Rattus norvegicus; assay: rate pressure product in a rat model of reperfusion after 120 min at 50 mg/kg dose; format: functional
# [23] = test system: Rattus norvegicus; assay: rate pressure product in a rat model of reperfusion after 60 min at 3 mg/kg dose; format: functional
# [24] = test system: Rattus norvegicus; assay: heart rate pressure in a rat model of reperfusion after 120 min at 3 mg/kg dose; format: functional
# [25] = test system: Canis familiaris; assay: Mean residence time after po dose in dog; conditions: in vivo
# [26] = Clearance after intravenous dose in rat; conditions: in vivo, CL
# [27] = test system: Rattus norvegicus; assay: Clearance after intravenous dose in rat; conditions: in vivo
# [28] = test system: Rattus norvegicus; assay: heart rate in a rat model of reperfusion after 120 min at 50 mg/kg dose
# [29] = test system: Rattus norvegicus; assay: mean arterial pressure in a rat model of ischemia after 15 min at 3 mg/kg dose; format: functional, Artery
# [30] = test system: Rattus norvegicus; assay: Half life period after intravenous dose in rat; format: ADME, organism-based; conditions: in vivo; procedure, shortened: as §1
# [31] = test system: Rattus norvegicus; assay: rate pressure product in a rat model of ischemia after 15 min at 3 mg/kg dose; format: functional
# [32] = test system: Rattus norvegicus; assay: rate pressure product in a rat model of reperfusion after 120 min at 3 mg/kg dose; format: functional
# [33] = test system: Canis familiaris; assay: Cmax value after po dose in dog; conditions: in vivo
# [34] = test system: Rattus norvegicus; assay: heart rate in a rat model of ischemia immediately prior to the occlusion at 3 mg/kg dose; format: functional
# [35] = test system: Rattus norvegicus; assay: rate pressure product in a rat model of ischemia after 15 min at 50 mg/kg dose; format: functional
# [36] = test system: Rattus norvegicus; assay: heart rate in a rat model of ischemia immediately prior to the occlusion at 50 mg/kg dose; format: functional
# [37] = test system: Rattus norvegicus; assay: heart rate pressure in a rat model of reperfusion after 180 min at 3 mg/kg dose; format: functional
# [38] = test system: Rattus norvegicus; assay: mean arterial pressure in a rat model of reperfusion after 180 min at 3 mg/kg dose; format: functional, Artery
# [39] = test system: Rattus norvegicus; assay: heart rate in a rat model of reperfusion after 60 min at 50 mg/kg dose; format: functional
# [40] = test system: Rattus norvegicus; assay: mean arterial pressure in a rat model of reperfusion after 120 min at 50 mg/kg dose; format: functional, Artery
# [41] = test system: Rattus norvegicus; assay: heart rate pressure in a rat model of reperfusion after 5 min at 3 mg/kg dose; format: functional
# [42] = test system: Rattus norvegicus; assay: rate pressure product in a rat model of reperfusion after 180 min at 3 mg/kg dose; format: functional
# [43] = test system: Rattus norvegicus; assay: mean arterial pressure in a rat model of ischemia after 15 min at 50 mg/kg dose; format: functional, Artery
# [44] = test system: Rattus norvegicus; assay: rate pressure product in a rat model of ischemia immediately prior to the occlusion at 50 mg/kg dose; format: functional
# [45] = test system: Rattus norvegicus; assay: mean arterial pressure in a rat model of ischemia immediately prior to the occlusion at 50 mg/kg dose; format: functional, Artery
# [46] = test system: Rattus norvegicus; assay: mean arterial pressure in a rat model of reperfusion after 5 min at 3 mg/kg dose; format: functional, Artery
# [47] = test system: Rattus norvegicus; assay: mean arterial pressure in a rat model of ischemia immediately prior to the occlusion at 3 mg/kg dose; format: functional, Artery
# [48] = test system: Rattus norvegicus; assay: heart rate pressure in a rat model of reperfusion after 60 min at 3 mg/kg dose; format: functional
# [49] = test system: Rattus norvegicus; assay: heart rate in a rat model of reperfusion after 5 min at 50 mg/kg dose; format: functional
# [50] = Clearance after iv dose
# [51] = Cmax value after po dose; format: ADME, organism-based; parameters: route oral; conditions: in vivo
# [52] = Percent oral bioavailability after po dose; format: ADME, organism-based; conditions: eutheria, in vivo
# Sequence of Intercellular adhesion molecule (ICAM-1), Integrin alpha-L/beta-2 (P20701 whole entry): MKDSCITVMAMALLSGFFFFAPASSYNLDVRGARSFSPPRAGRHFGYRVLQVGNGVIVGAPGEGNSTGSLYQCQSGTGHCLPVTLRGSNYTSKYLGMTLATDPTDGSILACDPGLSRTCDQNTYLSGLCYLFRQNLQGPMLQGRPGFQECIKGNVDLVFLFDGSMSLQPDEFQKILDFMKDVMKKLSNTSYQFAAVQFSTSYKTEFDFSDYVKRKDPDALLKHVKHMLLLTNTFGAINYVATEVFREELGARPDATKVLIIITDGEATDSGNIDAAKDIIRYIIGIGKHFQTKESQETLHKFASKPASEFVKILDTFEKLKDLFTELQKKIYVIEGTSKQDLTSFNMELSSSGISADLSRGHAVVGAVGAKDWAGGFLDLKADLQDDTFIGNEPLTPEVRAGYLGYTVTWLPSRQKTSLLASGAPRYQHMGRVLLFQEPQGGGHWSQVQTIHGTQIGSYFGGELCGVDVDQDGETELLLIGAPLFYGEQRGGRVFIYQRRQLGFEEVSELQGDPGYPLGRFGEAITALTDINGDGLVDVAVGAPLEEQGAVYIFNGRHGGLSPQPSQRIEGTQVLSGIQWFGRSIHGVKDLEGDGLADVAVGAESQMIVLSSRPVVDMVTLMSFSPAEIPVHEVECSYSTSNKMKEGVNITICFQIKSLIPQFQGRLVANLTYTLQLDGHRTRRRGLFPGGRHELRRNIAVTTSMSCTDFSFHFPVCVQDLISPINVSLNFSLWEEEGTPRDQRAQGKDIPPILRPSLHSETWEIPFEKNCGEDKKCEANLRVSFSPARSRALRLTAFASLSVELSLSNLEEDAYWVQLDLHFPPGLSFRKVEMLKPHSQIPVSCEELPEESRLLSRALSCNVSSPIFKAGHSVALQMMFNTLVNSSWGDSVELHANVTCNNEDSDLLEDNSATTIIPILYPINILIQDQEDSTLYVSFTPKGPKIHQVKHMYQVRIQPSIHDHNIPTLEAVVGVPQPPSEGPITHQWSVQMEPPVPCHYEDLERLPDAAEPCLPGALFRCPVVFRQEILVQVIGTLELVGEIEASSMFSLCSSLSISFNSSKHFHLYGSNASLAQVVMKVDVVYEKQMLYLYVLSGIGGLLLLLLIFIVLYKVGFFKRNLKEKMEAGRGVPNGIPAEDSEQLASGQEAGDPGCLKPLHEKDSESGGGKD
# Sequence of Intercellular adhesion molecule (ICAM-1), Integrin alpha-L/beta-2 (P05362 whole entry, further chain): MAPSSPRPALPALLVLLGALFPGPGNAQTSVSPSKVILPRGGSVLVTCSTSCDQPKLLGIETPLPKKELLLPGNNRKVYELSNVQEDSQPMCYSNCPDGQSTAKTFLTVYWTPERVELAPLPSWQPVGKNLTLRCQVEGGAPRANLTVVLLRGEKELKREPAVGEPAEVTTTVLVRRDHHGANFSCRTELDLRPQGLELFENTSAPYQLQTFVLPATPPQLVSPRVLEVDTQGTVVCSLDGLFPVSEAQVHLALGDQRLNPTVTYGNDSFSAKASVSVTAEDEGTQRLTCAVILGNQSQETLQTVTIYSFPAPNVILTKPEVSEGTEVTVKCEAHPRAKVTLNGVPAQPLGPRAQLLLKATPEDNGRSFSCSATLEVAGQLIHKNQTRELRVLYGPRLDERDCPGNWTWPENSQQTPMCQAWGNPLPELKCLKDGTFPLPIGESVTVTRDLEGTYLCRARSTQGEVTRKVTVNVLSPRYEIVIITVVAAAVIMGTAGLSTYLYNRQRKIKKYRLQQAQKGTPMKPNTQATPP
# Sequence of Intercellular adhesion molecule (ICAM-1), Integrin alpha-L/beta-2 (P05107 whole entry): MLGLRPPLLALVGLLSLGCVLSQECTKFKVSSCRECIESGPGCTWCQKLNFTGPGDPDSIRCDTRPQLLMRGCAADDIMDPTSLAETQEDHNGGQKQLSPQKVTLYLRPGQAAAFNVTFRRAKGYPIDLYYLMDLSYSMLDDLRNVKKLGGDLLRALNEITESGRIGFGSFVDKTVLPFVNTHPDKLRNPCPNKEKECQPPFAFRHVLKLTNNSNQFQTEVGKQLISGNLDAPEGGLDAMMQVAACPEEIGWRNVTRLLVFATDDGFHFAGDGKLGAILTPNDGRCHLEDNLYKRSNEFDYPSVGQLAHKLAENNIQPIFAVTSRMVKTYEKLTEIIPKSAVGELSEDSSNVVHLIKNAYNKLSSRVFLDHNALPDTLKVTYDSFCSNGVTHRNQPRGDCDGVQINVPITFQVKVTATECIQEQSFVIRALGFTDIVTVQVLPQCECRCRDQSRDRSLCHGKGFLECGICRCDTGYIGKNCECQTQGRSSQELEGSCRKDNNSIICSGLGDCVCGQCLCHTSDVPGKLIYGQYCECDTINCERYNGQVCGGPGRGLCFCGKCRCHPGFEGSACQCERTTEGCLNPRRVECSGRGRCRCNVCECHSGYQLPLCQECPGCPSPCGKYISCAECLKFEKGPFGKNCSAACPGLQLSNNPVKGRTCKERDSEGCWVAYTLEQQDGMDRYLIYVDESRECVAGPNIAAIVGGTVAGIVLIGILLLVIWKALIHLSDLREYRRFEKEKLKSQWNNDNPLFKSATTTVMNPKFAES
smiles,measurement,setting,value
COC(=O)C1CNCCN1C(=O)/C=C/c1ccc(Sc2ccccc2C(C)C)c([N+](=O)[O-])c1 (configuration not stated),pIC50,[1],6.47
CC(C)c1ccccc1Sc1ccc(/C=C/C(=O)N2CCOC(c3nnn[nH]3)C2)cc1[N+](=O)[O-] (configuration not stated),pIC50,[1],7.70
same,pIC50,[2],8.70
COC(=O)N1CCN(C(=O)/C=C/c2ccc(Sc3ccccc3C(C)C)c([N+](=O)[O-])c2)C(C(=O)O)C1 (configuration not stated),pIC50,[1],6.89
COC(=O)C1CN(C(=O)/C=C/c2ccc(Sc3ccccc3C(C)C)c([N+](=O)[O-])c2)CCN1C (configuration not stated),pIC50,[1],7.35
same,pIC50,[2],6.96
CC(=O)N1CCN(C(=O)/C=C/c2ccc(Sc3ccccc3C(C)C)c([N+](=O)[O-])c2)CC1C(=O)O (configuration not stated),pIC50,[1],6.17
CC(C)c1ccccc1Sc1ccc(/C=C/C(=O)N2CCC(C(=O)O)CC2)cc1[N+](=O)[O-],pIC50,[1],7.51
same,Cmax,[3],0.5 ug m l-1
same,MRT,[4],3.5 h
same,pIC50,[2],6.78
same,half-life,[5],1.15 h
same,bioavailability,[6],21%
same,clearance,[7],13.2 mL/min/kg
CC(C)c1ccccc1Sc1ccc(/C=C/C(=O)N2CCC(=O)CC2)cc1[N+](=O)[O-],pIC50,[1],7.22
same,pIC50,[2],6.62
CC(C)c1ccccc1Sc1ccc(/C=C/C(=O)N2CCNC(C(=O)N(C)C)C2)cc1[N+](=O)[O-] (configuration not stated),pIC50,[1],7.12
CC(C)c1ccccc1Sc1ccc(/C=C/C(=O)N2CCN(C)CC2)cc1[N+](=O)[O-],pIC50,[1],6.89
CC(C)c1ccccc1Sc1ccc(/C=C/C(=O)N2CCNC(CO)C2)cc1[N+](=O)[O-] (configuration not stated),pIC50,[1],6.55
same,Cmax,[3],0 ug m l-1
same,half-life,[5],1.9 h
same,bioavailability,[6],0%
same,clearance,[7],53.3 mL/min/kg
same,Solubility,[8],5 µg/mL
O=C(O)C1CCCN(C(=O)/C=C/c2ccc(Sc3ccc4c(c3)OCCO4)c(C(F)(F)F)c2)C1 (configuration not stated),pIC50,[1],7.60
same,Cmax,[3],1.5 ug m l-1
same,MAP,[9],99 mmHg
same,RPP,[10],32000 mmHg beats min-1
same,MAP,[11],85 mmHg
same,RPP,[12],46700 mmHg beats min-1
same,MRT,[4],5 h
same,HR,[13],400 beats min-1
same,HR,[14],391 beats min-1
same,pIC50,[2],6.85
same,MAP,[15],80 mmHg
same,RPP,[16],37500 mmHg beats min-1
same,RPP,[17],40200 mmHg beats min-1
same,RPP,[18],46400 mmHg beats min-1
same,HR,[19],399 beats min-1
same,MAP,[20],118 mmHg
same,MAP,[21],105 mmHg
same,RPP,[22],38100 mmHg beats min-1
same,RPP,[23],38100 mmHg beats min-1
same,HR,[24],371 beats min-1
same,MRT,[25],5.7 h
same,clearance,[26],4.83 mL/min/kg
same,clearance,[27],5.67 mL/min/kg
same,HR,[28],397 beats min-1
same,MAP,[29],107 mmHg
same,T1/2,[30],2.3 h and 5.7 h
same,RPP,[31],41800 mmHg beats min-1
same,RPP,[32],31800 mmHg beats min-1
same,F,[6],29% and 55%
same,Cmax,[33],3700 ng/mL
same,HR,[34],393 beats min-1
same,RPP,[35],42700 mmHg beats min-1
same,HR,[36],419 beats min-1
same,HR,[37],376 beats min-1
same,MAP,[38],95 mmHg
same,HR,[39],396 beats min-1
same,MAP,[40],96 mmHg
same,HR,[41],379 beats min-1
same,RPP,[42],35100 mmHg beats min-1
same,MAP,[43],105 mmHg
same,RPP,[44],54000 mmHg beats min-1
same,MAP,[45],128 mmHg
same,MAP,[46],98 mmHg
same,MAP,[47],118 mmHg
same,HR,[48],382 beats min-1
same,HR,[49],382 beats min-1
COC(=O)C1CN(C(=O)/C=C/c2ccc(Sc3ccccc3C(C)C)c([N+](=O)[O-])c2)CCN1 (configuration not stated),pIC50,[1],7.22
same,pIC50,[2],7.01
CC(C)c1ccccc1Sc1ccc(/C=C/C(=O)N2CCNCC2)cc1[N+](=O)[O-],pIC50,[1],6.35
CC(C)c1ccccc1Sc1ccc(/C=C/C(=O)N2CCC(S(=O)(=O)O)CC2)cc1[N+](=O)[O-],pIC50,[1],7.05
CC(C)c1ccccc1Sc1ccc(/C=C/C(=O)N2CC=CC2C(=O)O)cc1C(F)(F)F (configuration not stated),pIC50,[1],6.89
CC(C)c1ccccc1Sc1ccc(/C=C/C(=O)N2CCN(C(=O)c3ccncc3)CC2)cc1[N+](=O)[O-],pIC50,[1],7.18
same,pIC50,[2],7.70
O=C(O)C1CCN(C(=O)/C=C/c2ccc(Sc3ccc4c(c3)OCCO4)c(C(F)(F)F)c2)CC1,pIC50,[1],7.52
same,Cmax,[3],2.8 ug m l-1
same,MRT,[4],6.7 h
same,pIC50,[2],6.82
same,half-life,[5],3.9 h
same,bioavailability,[6],39%
same,clearance,[7],2 mL/min/kg
CC(=O)N1CCN(C(=O)/C=C/c2ccc(Sc3ccccc3C(C)C)c([N+](=O)[O-])c2)CC1 [A-286982],clearance,[50],45 mL/min/kg
same,Cmax,[51],0 ug m l-1
same,bioavailability,[52],0%
same,Solubility,[8],< 1 µg/mL
CNC(=O)N1CCN(C(=O)/C=C/c2ccc(Sc3ccccc3C(C)C)c([N+](=O)[O-])c2)CC1,pIC50,[1],7.60
CC(C)c1ccccc1Sc1ccc(/C=C/C(=O)N2CCC3(CC2)OCCO3)cc1[N+](=O)[O-],pIC50,[1],7.26
CC(C)c1ccccc1Sc1ccc(/C=C/C(=O)N2CCCC(C(=O)O)C2)cc1[N+](=O)[O-] (configuration not stated),pIC50,[1],7.52
same,Cmax,[3],0.45 ug m l-1
same,MRT,[4],11.3 h
same,pIC50,[2],7.05
same,half-life,[5],0.4 h
same,bioavailability,[6],19%
same,clearance,[7],35 mL/min/kg
